Assay results as given in ChEMBL document CHEMBL5149983, “Scaffold-Hopping Strategy on a Series of Proteasome Inhibitors Led to a Preclinical Candidate for the Treatment of Visceral Leishmaniasis” (J Med Chem, 2021).
Values after ≈ are worked out from the molar mass of the structure shown. Active and inactive are the calls of the source.

Experiments:
[1] = Cytotoxicity against human THP-1 cells; format: toxicity, cell-based
[2] = Inhibition of chymotrypsin activity of proteasome beta5 subunit in Leishmania donovani amastigotes infected in human THP-1 cells incubated for 96 hrs by INMAC assay; conditions: THP-1, 96 h, read-out: pEC50 (converted)
[3] = Solubility of the compound in FaSSIF at pH 6.5 measured after 4 hrs by HPLC-UV analysis; format: physicochemical; conditions: for solubility at 4 h: FaSSIF, pH 6.5
[4] = Intrinsic clearance in mouse liver microsomes; format: ADME, Microsome
[5] = Genotoxicity against Salmonella typhimurium by Ames test; format: toxicity; conditions: salmonella enterica subsp. enterica serovar typhimurium
Leishmania donovani [6] = experiment: Antileishmanial activity against amastigote stage of Leishmania donovani MHOM/ET/67/HU3 infected in BALB/c mouse assessed as reduction in parasitemia at 25 mg/kg, po bid for 10 days; format: functional, organism-based; conditions: time 10.0 day
Leishmania donovani [7] = experiment: Antileishmanial activity against amastigote stage of Leishmania donovani MHOM/ET/67/HU3 infected in po dosed BALB/c mouse assessed as reduction in parasitemia administered twice a day for 10 days; format: functional; conditions: MHOM/ET/67/HU3, 240 h, time 10 day
[8] = Kinetic aqueous solubility of the compound by CLND method; format: physicochemical; conditions: buffer; read-out: Kinetic_solubility
[9] = Metabolic stability of the compound in human plasma assessed as parent compound remaining measured after 3 hrs; format: ADME, cell-free; conditions: read-out: Stability
[10] = Metabolic stability of the compound in mouse plasma assessed as parent compound remaining measured after 3 hrs; format: ADME, cell-free; conditions: read-out: Stability
[11] = Time during which drug concentration exceeds EC90 for inhibition of chymotrypsin activity of proteasome beta5 subunit in Leishmania donovani amastigotes infected in human THP-1 cells in NMRI mouse blood at 10 mg/kg, po by UPLC-MS/MS analysis; format: organism-based; conditions: in vivo
Method in brief: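 Mice received a single 10 mg/kg oral dose, with a separate 3 mg/kg iv arm in the same PK study. Blood levels were followed over time, and time above the EC90 threshold was taken from the oral blood profile.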

[12] = Time during which drug concentration exceeds EC90 for inhibition of chymotrypsin activity of proteasome beta5 subunit in Leishmania donovani amastigotes infected in human THP-1 cells in NMRI mouse blood at 50 mg/kg, po by UPLC-MS/MS analysis; format: organism-based; conditions: in vivo
Method in brief: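 Not measured directly. Time above EC90 at 50 mg/kg po was projected from the 10 mg/kg oral mouse blood profile, assuming exposure rises linearly with dose.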

THP-1 = conditions: Leishmania donovani, time 96.0 hrs

SMILES	CLH [4] [mL/min/g]	EC50 [1] [µM]	other results
O=C(Nc1cccc(-c2cc3cc(-c4ccccc4)cnc3[nH]2)c1)N1CCCC1		> 50.1	
O=C(Nc1ccc(F)c(-c2ccn3c(N4CCOCC4)cnc3n2)c1)N1CCCC1 [GSK-3494245]	0.8	≥ 63.1	EC50 [2]: 1.58 µM; solubility at 4 h [3]: 440 µM (≈ 181 µg/mL); Activity [5]: Non-Toxic; Activity (Leishmania donovani [6]): Active; ED90 (Leishmania donovani [7]): 16 mg/kg; ED99 (Leishmania donovani [7]): 30 mg/kg
O=C(Nc1ccc(F)c(-c2cn3nc(N4CCOCC4)cnc3n2)c1)N1CCCC1			solubility at 4 h [3]: 32 µM (≈ 13.2 µg/mL); Activity [5]: Toxic
CC(=O)N1CCN(c2cnc3nc(-c4cc(NC(=O)N5CCCC5)ccc4F)ccn23)CC1		> 50.1	
O=C(Nc1ccc(F)c(-c2cc3nc(N4CCOCC4)cnc3[nH]2)c1)N1CCCC1		> 50.1	
O=C(Nc1nccc(-c2cn3cc(N4CCOCC4)cnc3n2)n1)N1CCCC1	< 0.5	> 50.1	solubility ([3]; simulated gi fluid, pH 6.5, 4 h): > 2500 µM
O=C(Nc1cncc(-c2cn3cc(N4CCOCC4)cnc3n2)n1)N1CCCC1	< 0.5	> 50.1	
O=C(Nc1ccc(F)c(-c2cnn3c(-c4ccccc4)cnc3n2)c1)N1CCCC1	3.3	> 50.1	EC50 [2]: 1.26 µM; solubility at 4 h [3]: 3 µM (≈ 1.21 µg/mL)
Cn1c(-c2cc(NC(=O)N3CCCC3)ccc2F)cc2cc(N3CCOCC3)cnc21		> 50.1	
O=C(Nc1cccc(-c2nc3ncccc3o2)c1)c1ccco1	24	> 50.1	EC50 [2]: 6.31 µM
O=C(Nc1cccc(-c2nc3ccccc3o2)c1)c1ccco1		> 50.1	Activity [5]: Toxic
O=C1CN(c2cnc3nc(-c4cc(NC(=O)N5CCCC5)ccc4F)ccn23)CCN1		> 50.1	
O=C(Nc1ccc(F)c(-c2cn3ncc(N4CCOCC4)cc3n2)c1)N1CCCC1		> 50.1	
O=C(Nc1cccc(-c2cc3ncc(-c4ccccc4)cn3n2)c1)N1CCCC1		> 50.1	
O=C(Nc1cccc(-c2cc3cc(N4CCOCC4)nnc3o2)c1)N1CCCC1		> 50.1	

Continued, in another order:

CLH [4] [mL/min/g]	SMILES	EC50 [1] [µM]	other results
1.8	C[C@@H]1CN(c2cnc3nc(-c4cc(NC(=O)N5CCCC5)ccc4F)ccn23)CCO1		solubility kinetic [8]: 345 µM (≈ 146 µg/mL); EC50 [2]: 1 µM; solubility at 4 h [3]: 1580 µM (≈ 670 µg/mL)
< 0.5	COc1ccc(NC(=O)N2CCCC2)cc1-c1cn2cc(N3CCOCC3)cnc2n1	> 50.1	
2.7	C[C@H]1CN(c2cnc3nc(-c4cc(NC(=O)N5CCCC5)ccc4F)ccn23)CCO1		solubility kinetic [8]: ≥ 362 µM; EC50 [2]: 1.26 µM; solubility at 4 h [3]: 1320 µM (≈ 561 µg/mL)
0.7	O=C(Nc1ccc(F)c(-c2nc3cc(N4CCOCC4)cnn3n2)c1)N1CCCC1	> 50.1	EC50 [2]: 0.794 µM; solubility at 4 h [3]: 182 µM (≈ 74.9 µg/mL)
< 0.5	O=C(Nc1cc(-c2cn3cc(N4CCOCC4)cnc3n2)ncn1)N1CCCC1	> 50.1	
< 0.5	O=C(Nc1ccc(F)c(-c2ccn3c(N4CCNCC4)cnc3n2)c1)N1CCCC1	> 50.1	
< 0.5	O=C(Nc1ccc(F)c(-c2cn3cc(N4CCOCC4)cnc3n2)c1)N1CCCC1	> 50.1	EC50 [2]: 0.631 µM; solubility at 4 h [3]: 15 µM (≈ 6.16 µg/mL); remaining at 3 h [9]: 100%; remaining at 3 h [10]: 100%; T>EC90 [11]: 2 h; T>EC90 [12]: > 6 h; Activity [5]: Toxic; pEC90 (THP-1): 5.7
< 0.5	O=C(Nc1ccc(F)c(-c2nc3ncc(N4CCOCC4)cn3n2)c1)N1CCCC1		
< 0.5	O=C(Nc1cccc(-c2cn3cc(N4CCOCC4)cnc3n2)n1)N1CCCC1	> 50.1	
< 0.5	O=C(Nc1cnnc(-c2cn3cc(N4CCOCC4)cnc3n2)c1)N1CCCC1	> 50.1	
